According to ChEMBL document CHEMBL1139403, “Syntheses and anti-depressant activity of 5-amino-1, 3, 4-thiadiazole-2-thiol imines and thiobenzyl derivatives” (2008):

Experiments:
Mus musculus [1] = assay: Neurotoxicity in albino mouse assessed as animal in lateral position at 10 mg/kg, ip administered 1 hr prior to ethanol challenge measured after 30 mins; type: functional; settings: route intraperitoneal
Mus musculus [2] = assay: Antidepressant activity in albino mouse assessed as decrease in immobility time at 10 mg/kg, ip after 60 mins by forced-swimming test relative to untreated control; type: functional; design: scale not given: the % may be the effect or the level left; settings: route intraperitoneal
How it was run: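 Albino mice given 10 mg/kg ip; forced swim in a vertical Plexiglas cylinder of water at 25 °C for 15 min, immobility plateauing after 5–6 min; % immobility calculated; mice dried in a heated enclosure (32 °C) afterwards.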

SMILES	Activity (Mus musculus [1]) [%]	Activity (Mus musculus [2]) [%]
COc1ccc(/C=C/C(=N\c2nnc(SCc3ccccc3)s2)c2ccc(Cl)cc2)cc1	<50	77.99
Clc1ccc(/C=C/C(=N\c2nnc(SCc3ccccc3)s2)c2ccc(Cl)cc2)cc1	<50	
COc1ccc(/C=C/C(=N\c2nnc(SCc3ccc(Cl)cc3)s2)c2ccc(Cl)cc2)cc1	<50	84.23
Clc1ccc(/C=C/C(=N\c2nnc(SCc3ccc(Cl)cc3)s2)c2ccc(Cl)cc2)cc1	<50	87.57
CN(C)CCCN1c2ccccc2CCc2ccccc21 [IMIPRAMINE]	<50	82
